The record followed here is ChEMBL document CHEMBL4330057, “Second generation of diazachrysenes: Protection of Ebola virus infected mice and mechanism of action” (Eur J Med Chem, 2019).

One series concerns Ebolavirus. In words: Antiviral activity against Ebolavirus. Type of series: functional, organism-based. The note with it: Orthoebolavirus.
Series [1] in a line: Drug uptake in C57Bl/6 mouse serum at 10 mg/kg/day, ip qd for 7 days measured on day 5 at 15 to 180 mins post dose by UHPLC/MS analysis. Type of series: ADME, organism-based. The conditions noted are these: in vivo, read-out: Drug uptake.
The nature of series [2]: Drug uptake in C57Bl/6 mouse serum at 10 mg/kg/day, ip qd for 7 days measured on day 7 at 5 to 240 mins post dose by UHPLC/MS analysis. The conditions noted are these: in vivo, read-out: Drug uptake. Type of series: ADME, organism-based.
A short description of series [3]: Solubility of the compound in pH 7.4 buffer by laser nephelometric method. Type of series: physicochemical. The method in brief: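 Solubility at pH 7.4 was measured by laser nephelometry (light scattering), in triplicate.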
Series [4] addresses T1, Cytochrome P450 3A4 (Homo sapiens, UniProt P08684). The series is described as follows: Inhibition of CYP3A4 (unknown origin) using 7-benzyloxyquinoline as substrate. It is filed as ADME. The method in brief: (§1)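 CYP IC50 was taken from the net fluorescent signal after incubation at 37 °C for a set time with active cytochrome P450 enzyme and a fluorescent probe substrate.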

Series [5] deals with T1, Cytochrome P450 3A4. The series is described as follows: Inhibition of CYP3A4 (unknown origin) using dibenzylfluorescein as substrate. It is filed as ADME. The essentials:
as §1

In series [6] the target is T1, Cytochrome P450 3A4. In words: Inhibition of CYP3A4 (unknown origin) using 7-benzyloxy-4-trifluoromethylcoumarin as substrate. Type of series: ADME. The essentials:
as §1

A short description of series [7]: Clearance in human liver microsomes after 1 hr. The note with it: read-out: CLH. Type of series: ADME, Microsome. The method in brief: (§2)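 Substrate depletion with mouse or human liver microsomes, 1 h at 37 °C. Clearance (μL/min/mg) and half-life derived.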
Background: Liver microsomes are a subcellular fraction often used to study metabolism.

A short description of series [8]: Half life in human liver microsomes. Type of series: ADME, Microsome. The essentials: as §2
Series [9] can be described thus: Apparent permeability from apical to basolateral side in MDCK cells. It is filed as ADME, cell-based, Canis lupus familiaris. The conditions noted are these: dog. The method in brief: (§3)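 Apparent permeability measured in MDCK cell monolayers, apical→basolateral and basolateral→apical directions, three biological replicates.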
Series [10] in a line: Apparent permeability from basolateral to apical side in MDCK cells. The conditions noted are these: dog. It is filed as ADME, cell-based, Canis lupus familiaris. The essentials:
as §3

Series [11] in a line: Drug uptake in C57Bl/6 mouse serum at 20 mg/kg/day, ip qd for 7 days measured at 24 hrs post last dose by UHPLC/MS analysis. Type of series: ADME, organism-based. The note with it: read-out: Drug uptake. The method in brief:
(§4)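 Serum from two mice dosed 20 mg/kg/day i.p. taken 24 h after the last dose. Compound quantified by UHPLC/MS and screened for M+2, M+16, M-2 and M+32 products or combinations.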

Series [12] is described as follows: Drug metabolism in C57Bl/6 mouse assessed as reduction metabolite formation at 20 mg/kg/day, ip qd for 7 days measured at 24 hrs post last dose by UHPLC/MS analysis. The note with it: in vivo. Type of series: ADME, organism-based. The method in brief:
as §4

The nature of series [13]: Drug metabolism in C57Bl/6 mouse assessed as bis-oxygenation metabolite formation at 20 mg/kg/day, ip qd for 7 days measured at 24 hrs post last dose by UHPLC/MS analysis. Type of series: ADME, organism-based. The note with it: in vivo. The method in brief: as §4
The nature of series [14]: Hepatotoxicity in 6 hrs post fertilized transgenic l-fabp:EGFP zebrafish embryo assessed as change in liver area index up to 30 uM up to 120 hrs post fertilization by fluorescence assay. It is filed as toxicity, Danio rerio. The note with it: in vivo. The essentials:
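Tg(l-fabp:EGFP) zebrafish embryos exposed from 6 hpf. At 120 hpf, liver area index (liver area/lateral body area) and liver fluorescence assessed by in vivo imaging.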

Series [15] can be described thus: Myelotoxicity in 6 hrs post fertilized transgenic mpx:GFP zebrafish embryo assessed as reduction in neutrophil occurrence up to 40 uM measured at 72 hrs hrs post fertilization by fluorescence assay. More on the design: species or system Danio rerio. The essentials:
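Tg(mpx:GFP) zebrafish embryos with GFP-labelled neutrophils were treated with compound. At 72 hpf, neutrophil fluorescence of the whole embryo and neutrophil occurrence were assessed.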

Series [16] can be described thus: Acute toxicity in C57Bl/6 mouse assessed as effect on behavior at 20 mg/kg/day, ip qd for 7 days measured twice daily for 28 days. The conditions noted are these: in vivo, 672 h. Type of series: organism-based. The method in brief:
(§5)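 Six healthy mice received 20 mg/kg i.p. once daily for seven doses. Behaviour and appearance observed twice daily for 28 days after the last dose.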

The nature of series [17]: Acute toxicity in C57Bl/6 mouse assessed as effect on appearance at 20 mg/kg/day, ip qd for 7 days measured twice daily for 28 days. The note with it: in vivo, 672 h. Type of series: organism-based. The essentials:
as §5

Series [18] has as its system Zaire ebolavirus. In words: Antiviral activity against Ebolavirus Mayinga infected in Balb/c mouse assessed as protection against viral infection by measuring host survival at 10 mg/kg, ip administered 2 hrs prior to viral infection daily for 6 days and measured for 14 days relative to control. It is filed as functional, 1976.
In series [19] the test system is Zaire ebolavirus. In words: Antiviral activity against VSV pseudotyped Ebolavirus Mayinga expressing GFP infected in human HeLa cells assessed as inhibition of viral infection at 2 uM pre-incubated for 2 hrs followed by viral infection and measured after 8 hrs by cell mask deep red staining based assay. The note with it: 1976. It is filed as functional, organism-based. The essentials: (§6)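 HeLa cells pretreated 2 h with compound, then infected with rVSV-EBOV-GP-GFP (8 h) or VSV-GFP (6 h), and stained with Cell Mask Deep Red. Relative inhibition = 1 minus (% GFP-expressing cells normalised to mock). Mean ± SD of three replicates, representative of three independent experiments.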

The subject of series [20] is Vesicular stomatitis virus. In words: Antiviral activity against VSV expressing GFP infected in human HeLa cells assessed as inhibition of viral infection at 2 uM pre-incubated for 2 hrs followed by viral infection and measured after 6 hrs by cell mask deep red staining based assay. Type of series: functional, organism-based. The essentials: as §6
Series [21] relates to Vesicular stomatitis virus. In words: Antiviral activity against VSV expressing GFP infected in human HeLa cells assessed as inhibition of viral infection at 50 uM pre-incubated for 2 hrs followed by viral infection and measured after 6 hrs by cell mask deep red staining based assay. Type of series: functional, organism-based. The method in brief:
as §6

Series [22] deals with Vesicular stomatitis virus. The series is described as follows: Antiviral activity against VSV expressing GFP infected in human HeLa cells assessed as inhibition of viral infection at 0.1 uM pre-incubated for 2 hrs followed by viral infection and measured after 6 hrs by cell mask deep red staining based assay. It is filed as functional, organism-based. The essentials:
as §6

A further series relates to HeLa. In words: Induction of lysosome suppression in human HeLa cells assessed as vesicular compartment expansion pretreated for 2 hrs by uranyl acetate staining based transmission electron microscopic method. Type of series: functional, subcellular. The method in brief:
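HeLa cells mock-treated or treated 2 h with compound, then left uninfected or infected with rVSV-EBOV-GP-GFP for 2 h or 6 h. Processed for transmission electron microscopy to examine vesicular compartments.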

Activity calls are given as the source filed them. The rule behind the calls is not given here. Where only a bound is given, the exact number is not on record here.

T1 sequence (P08684 whole entry): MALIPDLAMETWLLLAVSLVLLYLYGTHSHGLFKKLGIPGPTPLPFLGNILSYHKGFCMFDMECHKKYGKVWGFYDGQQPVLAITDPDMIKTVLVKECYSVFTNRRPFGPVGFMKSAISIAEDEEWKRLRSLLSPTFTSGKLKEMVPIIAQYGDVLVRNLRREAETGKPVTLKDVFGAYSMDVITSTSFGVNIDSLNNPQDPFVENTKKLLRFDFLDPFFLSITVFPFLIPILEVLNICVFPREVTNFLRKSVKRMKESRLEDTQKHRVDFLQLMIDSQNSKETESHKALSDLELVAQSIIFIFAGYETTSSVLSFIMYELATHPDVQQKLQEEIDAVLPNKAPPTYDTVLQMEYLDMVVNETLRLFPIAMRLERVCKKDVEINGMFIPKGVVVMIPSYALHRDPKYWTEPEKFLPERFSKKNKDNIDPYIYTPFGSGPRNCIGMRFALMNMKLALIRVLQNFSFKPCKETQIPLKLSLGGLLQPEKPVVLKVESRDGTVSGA

Regarding `Cl.Cl.Cl.Cl.c1cc(NCCN2CCOCC2)c2ccc3c(ccc4c(NCCN5CCOCC5)ccnc43)c2n1`, a half-maximal response in the series with Ebolavirus (EC50) required 700 nM. Also, the figures for the concentration in [1] and in [2] were 460 to 1030 nM and 460 to 650 nM, respectively.
With `Cl.Cl.Cl.Cl.c1cc(NCCCCN2CCOCC2)c2ccc3c(ccc4c(NCCN5CCOCC5)ccnc43)c2n1`, the kinetic solubility in [3] was greater than 50 µg/mL. The INH on Cytochrome P450 3A4 [4], at Cytochrome P450 3A4 [5] and on Cytochrome P450 3A4 [6] was greater than 10 µM each time. In series [7], the microsomal CLint amounted to 32.9 µL/min/mg. In addition, the half-life in [8] was 42.1 min. For the same compound, in series [9], the Papp A→B is 39.3 to 67.2 ×10⁻⁶ cm/s. The apparent permeability from basolateral to apical (Papp B→A) in [10] was 43.2 to 67.3 ×10⁻⁶ cm/s. The concentration at 24 h in series [11] lay within 350 to 1200 nM. In addition, the Drug metabolism entry in series [12] and in series [13] was “Metabolite_Notdetected” in each case. The Activity result in [14] is “Non-Toxic”; in series [15] it was “Non-Toxic”; in series [16], “Non-Toxic”; in [17], “Non-Toxic”; in the series on Zaire ebolavirus [18], 100%. In addition, the outcome (in the series with Zaire ebolavirus [19]; in series [21]; with HeLa) was Active. Besides, the outcome in series [20] and in series [22] was inactive.

A word on the EC50: it is the concentration that produces a half-maximal response. High values mean a need for much substance, low ones an effect from little substance. Broadly, the solubility (kinetic) is solubility judged after dilution from a stock solution rather than from solid. In general, half-life refers to how long it takes for the measured level to halve. A high value points to slow loss. As usually defined, the Papp A→B is how fast a substance crosses the layer from the apical side. In general, Papp B→A refers to the apparent permeability from the basolateral to the apical side of a cell layer.
